STAT1 activator: STAT1 signaling activation. NIH 3T3 STAT1-luciferase reporter, IFN-gamma, luminescence; 100% = IFN-gamma alone, no compound. activation (% of control), % at 5.5 µM. 2.6% of 200,000 active;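 active = activation above the screen-wide mean activation plus 3 SD, cut at about 130% in these data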
STAT1 inh: inhibitors of IFN-gamma induced STAT1 signaling; NIH 3T3 STAT1-luciferase reporter, luminescence; inhibition, % at 5.5 µM; 0.35% of 200,000 active; AID 920;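 active = inhibition above a set limit, the mean inhibition across all tested compounds plus 3 SD, cut at about 34% in these data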
STAT3 blocker: reduces IL-6 driven STAT3 reporter signal. 0.89% of 190,000 active. AID 862. U3A cells, IL-6 STAT3-luciferase reporter, luminescence; host cell line lacks STAT1. inhibition, % at 5.5 µM;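 active = inhibition above the mean inhibition across all screened compounds plus 3 SD, cut at about 44% in these data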
STAT3 act: increases IL-6 driven STAT3 reporter signal | 0.91% of 190,000 active | U3A cells, IL-6 STAT3-luciferase reporter, luminescence; 100% = signal with IL-6 EC80 alone | AID 871 | activation (% of control), % at 5.6 µM;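 active = activation above the screen-wide mean of compound activation plus 3 SD, cut at about 130% in these data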
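Material: STAT3-luciferase reporter U3A cells; Probe or stimulus: IL-6 (33 ng/mL); Incubation: compound pre-incubation 1 h before IL-6, then 6 h stimulation at 37 °C; Technique: luminescence from STAT3-driven luciferase reporter; Evaluation: % activation versus median of IL-6-stimulated wells; Controls: IL-6-only high control.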
Each line names hits and unclear results; the compound was inactive in the other large screens. Hits are enriched below; roughly 4.3% of the tested compounds scored in any of these assays.

CCCCCOC(=O)NCC(O)c1ccccc1 (centres undefined)	STAT1 activator 144.3
Cc1ccccc1Cn1ccc(=NCc2ccccc2)cc1	none
CCn1nc([N+](=O)[O-])c2c(-c3nc4ccccc4o3)c(N)n(CCCOC)c2c1=O	none
COc1ccc(N=Cc2oc3ccc4ccccc4c3c2O)cc1	STAT3 act 134
C[C@H]1C=C(C(=O)NCc2ccccc2)O[C@@H](OCc2ccc(CO)cc2)C1	none (no result: STAT3 blocker, STAT3 act)
COc1ccccc1-c1nn2c(C3COc4ccccc4O3)nnc2s1 (centres undefined)	STAT3 act 133
Cc1ccc(S(=O)(=O)NCc2ccc(C(=O)NCCCN3CCC(Cc4ccccc4)CC3)cc2)cc1	none
COc1ccccc1-c1nc2ccccc2nc1-c1ccccc1OC	none
COc1ccc(-c2cc(C(=O)Nc3nc4c(C)cccc4s3)c3ccccc3n2)cc1OC	STAT3 act 134
O=C(Nc1ccc(-c2noc(COc3ccccc3Cl)n2)cc1)c1ccco1	STAT1 activator 132
COCCCn1c(SCC(=O)N2CCc3ccccc32)nnc1-c1ccoc1C	STAT3 act 136
Cc1cc(N/C=C/C(=O)c2cccs2)ccc1F	none
CC(C)(C)c1ccc(S(=O)(=O)CCc2ccccn2)cc1	STAT1 activator 129
Cn1c(SCc2ccc(F)cc2)nnc1-c1ccccn1	STAT1 activator 140
CCc1ccc(C(=O)COC(=O)c2ccc(Cl)nc2)cc1	none
O=c1[nH]c(SCc2ccccc2)nc2[nH]ncc12	none
Cc1ccc2nc(-c3ccc(NC(=O)Cc4cccs4)cc3)[nH]c2c1	STAT1 activator 145
O=C(O)c1cc(NS(=O)(=O)c2ccc(N3CCCCC3)c([N+](=O)[O-])c2)cc(C(=O)O)c1	none
COc1cc(C(C(=O)NC2CCCCC2)N(CCN2CCOCC2)C(=O)C2COc3ccccc3O2)cc(OC)c1OC (centres undefined)	none
Cc1c(N=C2N=C(NC(=O)c3ccc(F)cc3)c3ccccc32)c(=O)n(-c2ccccc2)n1C	none
Cc1ccc(NC(=O)CCNCc2ccco2)cc1S(=O)(=O)N(C)C	none
COc1ncccc1-c1nnn(-c2ccc(Cl)nc2)n1	none (no result: STAT3 blocker, STAT3 act)
C/C(=N\NC(=O)c1ccc(Cl)c(Cl)c1)c1ccc(Br)s1	none
O=C(C1CCN(S(=O)(=O)c2cccc3cccnc23)CC1)N1CCN(c2ccccn2)CC1	none
CCOc1ccc(C(CC(=O)O)NC(=O)c2cccs2)cc1OC (centres undefined)	none
O=C1CCNc2cc3ccccc3cc21	STAT3 act 137
O=C(COC(=O)c1ccc(S(=O)(=O)N2CCCC2)cc1)Nc1ccc(F)cc1F	none
Oc1ccc(Cl)cc1-c1cc(-c2ccco2)[nH]n1	STAT3 act 134
CC(C)Cn1nc(NC(=O)C(C)(C)C)c2cc3ccccc3nc21	none
Cc1cc(S(=O)(=O)Nc2c(C(=O)O)[nH]c3ccccc23)ccc1F	STAT3 act 135
COc1ccccc1Nc1ncc(-c2cccs2)s1	STAT1 activator 136, STAT3 act 156
COc1ccc2c(=O)c(-c3ccccc3)coc2c1	STAT1 activator 130
CS(=O)(=O)Nc1ccc(C2=NN(S(=O)(=O)c3ccc(F)cc3)C(c3ccco3)C2)cc1 (centres undefined)	none
C=CC(=O)NCCCc1cc(C(C)(C)C)c(O)c(C(C)(C)C)c1	none
COc1ccccc1C(=O)O/N=C(\N)c1ccccc1Cl	STAT1 activator 139
O=c1c(-c2ccc(F)cc2)coc2cc(O)ccc12	STAT1 activator 146
Cc1cc(C(=O)CN2C(=O)c3ccccc3S2(=O)=O)c(C)n1CC1CCCO1 (centres undefined)	STAT1 inh 79, STAT3 blocker 112
O=C(COc1ccc2ccccc2c1)Nc1ccc2c3c(cccc13)CC2	none
Cc1ccc(NC(=S)NNC(=O)c2c(Cl)c(C)nn2C)cc1	none
c1ccc(CCNc2ncnc3c2cnn3-c2ccccc2)cc1	STAT1 activator 140
O=C(Oc1ccc([N+](=O)[O-])cc1)c1cncc(Br)c1	none
Cc1ccc(N/C=C/C(=O)c2cccs2)cc1C	STAT1 inh 53, STAT3 blocker 66
COc1ccc2c(c1)CC/C(=C\Nc1ccc3c(c1)OCO3)C2=O	STAT1 activator 130
CN(C)c1ccc(/C=C/c2ccc3c4ccccc4ccc3[n+]2-c2ccccc2)cc1	STAT1 inh 46.2, STAT3 blocker 80.8
C=CCc1c(NCCO)nc(C)[nH]c1=O	none
CCOC(=O)C(NC(=O)Nc1ccc(C(N)=O)cc1)(c1ccccc1)C(F)(F)F (centres undefined)	none
FC(F)Oc1ccc(NC(=S)NCCc2ccccn2)cc1	none
CCC(C)n1c(/C=C/c2ccccc2)nc2ccccc21 (centres undefined)	none
CCOC(=O)c1c(NC(=O)CSc2nc3cc(Cl)ccc3c(=O)n2Cc2ccco2)sc(C(=O)N(C)C)c1C	none
COc1ccc(N=CC2=C(Nc3ccc(OC)cc3)c3c(C)nn(-c4ccccn4)c3CC2)cc1	none
CC(=O)C1=C(NC(=O)c2ccc(F)cc2)CC2C1C2(C)C (centres undefined)	none
CCN(CC)c1ccc(/C=N\NC(N)=O)cc1	none
COc1ccc(/C=N/Nc2nonc2N)c(OC)c1	none
Nc1c2c(nc3sc4c(c13)CCCCC4)CCCCC2	STAT1 activator 145
O=C(/C=C/c1cccs1)Nc1ccc(Br)cn1	STAT1 activator 178.4, STAT3 act 133.0
O=C(O)CCCC(=O)Nc1ccc(N=Nc2ccccc2)cc1	none
C/C(=N\NC(=O)CC#N)C1COc2ccccc2O1 (centres undefined)	none
Cc1cccc2nc(CSCc3ccco3)cn12	STAT1 activator 135
O=c1oc2cc(OCc3c(F)cccc3Cl)ccc2cc1-c1ccccn1	none
Cc1nc(SCC(=O)Nc2nc3ccccc3s2)c(C#N)c(C)c1C	STAT1 inh 58, STAT3 blocker 88
Cc1ccc(NC(=O)C2CCCN(c3ncccn3)C2)cc1F (centres undefined)	STAT1 activator 149
c1ccc(-c2nn3c(C4COc5ccccc5O4)nnc3s2)cc1 (centres undefined)	none
O=C(NCC1CCCN(Cc2ccc3nonc3c2)C1)c1cccc(C(F)(F)F)c1 (centres undefined)	none
O=C(NCC1CCCO1)c1sc2ccccc2c1Cl (centres undefined)	STAT1 activator 132
O=c1oc2ccccc2cc1-c1cn2cccnc2n1	STAT1 activator 140
CCOC(=O)N1CCC(N2CCCC(C(=O)c3ccccc3OC)C2)CC1 (centres undefined)	none
Brc1cccc(-c2nnc(-c3ccccc3)o2)c1	STAT1 activator 132
CC(C)c1ccc(/C=N/NC(=O)c2ccccc2Cl)cc1	STAT1 activator 139
COc1ccccc1N1CCN(CC(=O)Nc2c(C)n(C)n(-c3ccccc3)c2=O)CC1	none
Cc1ccc(OCCN2CCN(C(=O)CCC(=O)Nc3nnc(C)s3)CC2)cc1	none
COc1ccc(-c2csc(NC(=S)NC(=O)/C=C/c3ccco3)n2)cc1OC	none
O=C(Nc1nccs1)c1cc2c(s1)CCCCC2	STAT1 inh 70.4, STAT3 blocker 95.2
O=C(c1cc2cc(Br)ccc2o1)N1CCCCC1	STAT1 activator 134
COCC(=O)NNC(=O)c1ccccc1OC	STAT3 act 135
CCOC(=O)N1CCN(C(=O)c2cc(COc3ccc4ncccc4c3)on2)CC1	STAT1 inh 42.9, STAT3 blocker 56.2
O=C1CC(/C=C/c2ccncc2)=Nc2ccccc2N1	none
Cc1oc(-c2nc3ccccc3n2C)cc1C(=O)c1ccccc1	STAT1 inh 39, STAT3 blocker 73
Cc1ccc2[nH]c3c(c2c1)CN(C(=O)CN1CCCc2ccccc21)CC3	STAT3 act 133
Cc1cc(C)n2cc(CSCc3ccco3)nc2n1	none
COc1ccc(-n2c(-c3ccc(Br)cc3)c[n+]3c2CCC3)cc1	none

Compound activity: PubChem, The Scripps Research Institute Molecular Screening Center
